# Measurements reported in ChEMBL document CHEMBL3856239, “Synthesis and Antiobesity Properties of 6-(4-Chlorophenyl)-3-(4-((3,3-difluoro-1-hydroxycyclobutyl)methoxy)-3-methoxyphenyl)thieno[3,2-d]pyrimidin-4(3H)-one (BMS-814580): A Highly Efficacious Melanin Concentrating Hormone Receptor 1 (MCHR1) Inhibitor” (J Med Chem, 2016).
# Experiments:
# [1] = AUC in cynomolgus monkey at 1 mg/kg, iv; format: ADME, organism-based, Macaca fascicularis; conditions: in vivo
# How it was run: (§1)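 Rats, dogs and cynomolgus monkeys, n = 3: parent 1 mg/kg i.v. in PEG400:DMAC:water (70:5:25), or phosphate prodrug 10 mg/kg oral in Methocel:Tween80:water (0.5:0.1:99.4); plasma parent compound, Cmax, Tmax, AUC0-∞, half-life, clearance, Vss and bioavailability derived.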
# [2] = Volume of distribution at steady state in dog at 1 mg/kg, iv; format: ADME, organism-based, Canis lupus familiaris; conditions: in vivo, read-out: Vdss
# How it was run: (§2)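 Full PK in rat, dog and cynomolgus monkey. Oral arm: phosphate prodrug at 10 mg/kg parent-equivalent in Methocel:Tween80:water (0.5:0.1:99.4). Intravenous arm: parent at 1 mg/kg in PEG400:DMAC:water (70:5:25). n = 3 per species; individual Tmax values reported for dog and monkey.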
# [3] = Metabolic stability in mouse liver microsomes assessed as compound remaining at 3 uM measured after 10 min; format: ADME; conditions: read-out: Stability
# How it was run: (§3)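 Test compound at 3.0 µM incubated with liver microsomes for 10 minutes; read-out is percent of parent remaining.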
# [4] = Volume of distribution at steady state in rat at 1 mg/kg, iv; format: ADME, organism-based; conditions: in vivo, read-out: Vdss; how it was run: as §2
# [5] = Cardiotoxicity in anesthetized rabbit assessed as effect on mean arterial blood pressure; format: toxicity, tissue-based, Oryctolagus cuniculus
# How it was run: (§4)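 Anesthetized rabbits given compound to plasma concentrations up to 38 µM; QT and QRS duration, mean arterial blood pressure and heart rate recorded.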
# [6] = Binding affinity to cynomolgus monkey MCHR1; design: species or system Macaca fascicularis
# Rattus norvegicus [7] = experiment: Antiobesity activity in pair-fed DIO Sprague-Dawley rat model assessed as reduction in body weight at 3 mg/kg, po qd for 28 days relative to vehicle control; format: functional; design: scale not given: the % may be the effect or the level left
# How it was run: (§5)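 Obese male SD rats on diet-induced obesity, 8/group, dosed orally once daily for 28 days with phosphate prodrug (0.03–3 mg/kg parent) in 14% propylene glycol/1% Tween/85% water; rimonabant 10 mg/kg control; pair-fed groups matched to 1 and 3 mg/kg intake; body weight and food measured daily, % change versus vehicle.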
# Rattus norvegicus [8] = experiment: Antiobesity activity in pair-fed DIO Sprague-Dawley rat model assessed as reduction in body weight at 1 mg/kg, po qd for 28 days relative to vehicle control; format: functional; design: scale not given: the % may be the effect or the level left; how it was run: as §5
# [9] = Cardiotoxicity in anesthetized rabbit assessed as prolongation of QT intervals up to plasma concentration of 38 uM; format: toxicity, Oryctolagus cuniculus; how it was run: as §4
# [10] = Cardiotoxicity in anesthetized rabbit assessed as effect on heart rate; format: toxicity, tissue-based, Oryctolagus cuniculus; how it was run: as §4
# Cytochrome P450 3A4 = Cytochrome P450 3A4 (Homo sapiens, UniProt P08684); experiment: Inhibition of CYP3A4 (unknown origin); format: ADME
# [11] = Protein binding in rat plasma assessed as unbound fraction; format: ADME, cell-free
# How it was run: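 Plasma protein binding reported as % free drug in rat, DIO rat, dog, cynomolgus monkey, rabbit and human plasma.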
# Homo sapiens = species: Homo sapiens; experiment: Inhibition of human PDE4 using [3H]cAMP at 10 uM
# hERG (KCNH2) = hERG (KCNH2) (Homo sapiens, UniProt Q12809); experiment: Inhibition of human ERG at 10 uM
# How it was run: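 In vitro ion-channel inhibition measured at 10 µM against hERG, Na (4 Hz) and L-type Ca channels; read-out is percent inhibition.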
# Cytochrome P450 2C9 = Cytochrome P450 2C9 (Homo sapiens, UniProt P11712); experiment: Inhibition of CYP2C9 (unknown origin); format: ADME
# How it was run: (§6)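 CYP1A2, 2C8, 2C9, 2C19, 2D6 and 3A4 tested for inhibition, with 40 µM as the top tested limit.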
# [12] = AUC in rat at 1 mg/kg, iv; format: ADME, organism-based; conditions: in vivo; how it was run: as §1
# [13] = Clearance in cynomolgus monkey at 1 mg/kg, iv; format: ADME, organism-based, Macaca fascicularis; conditions: in vivo; how it was run: as §1
# Cytochrome P450 2D6 = Cytochrome P450 2D6 (Homo sapiens, UniProt P10635); experiment: Inhibition of CYP2D6 (unknown origin); format: ADME
# [14] = target: Melanin-concentrating hormone receptor 1 (Homo sapiens, UniProt Q99705); experiment: Antagonist activity at human MCHR1 expressed in HEK293 cells assessed as inhibition of MCH-stimulated calcium flux measured after 15 mins by FLIPR assay; format: functional, cell-based
# [15] = AUC in dog at 1 mg/kg, iv; format: ADME, organism-based, Canis lupus familiaris; conditions: in vivo; how it was run: as §1
# [16] = Solubility of the compound in phosphate buffer at pH 6.4; format: physicochemical
# How it was run: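 Solubility of parent compounds and prodrugs measured in 50 mM phosphate buffer, pH 6.4.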
# Rattus norvegicus [17] = experiment: Antiobesity activity in pair-fed DIO Sprague-Dawley rat model assessed as reduction in caloric intake at 3 mg/kg, po qd for 28 days relative to vehicle control; format: functional; design: scale not given: the % may be the effect or the level left; how it was run: as §5
# [18] = Protein binding in Sprague-Dawley rat plasma at 10 mg/kg, po qd for 4 days; format: ADME, organism-based; conditions: read-out: PPB
# [19] = target: Melanin-concentrating hormone receptor 1 (Rattus norvegicus, UniProt P97639); experiment: Binding affinity to rat MCHR1
# [20] = Clearance rat at 1 mg/kg, iv; format: ADME, organism-based; conditions: in vivo; how it was run: as §1
# [21] = Half life in rat at 1 mg/kg, iv; format: ADME, organism-based; conditions: in vivo; how it was run: as §1
# [22] = Cardiotoxicity in anesthetized rabbit assessed as prolongation of QRS intervals up to plasma concentration of 38 uM; format: toxicity, Oryctolagus cuniculus; how it was run: as §4
# [23] = Mutagenic activity in Salmonella typhimurium by Ames test; format: toxicity; conditions: salmonella enterica subsp. enterica serovar typhimurium
# Cytochrome P450 2C19 = Cytochrome P450 2C19 (Homo sapiens, UniProt P33261); experiment: Inhibition of CYP2C19 (unknown origin); format: ADME; how it was run: as §6
# [24] = Lipophilicity, log P of the compound at pH 7 by HPLC analysis; format: physicochemical; conditions: buffer
# How it was run: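 LogP determined by HPLC at pH 7.0.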
# [25] = Metabolic stability in human liver microsomes assessed as compound remaining at 3 uM measured after 10 min; format: ADME; conditions: read-out: Stability; how it was run: as §3
# [26] = Volume of distribution at steady state in cynomolgus monkey at 1 mg/kg, iv; format: ADME, organism-based, Macaca fascicularis; conditions: in vivo, read-out: Vdss; how it was run: as §2
# Cytochrome P450 1A2 = target: T1, Cytochrome P450 1A2 (Homo sapiens, UniProt P05177); experiment: Inhibition of CYP1A2 (unknown origin); format: ADME; how it was run: as §6
# T1 sequence (P05177 whole entry): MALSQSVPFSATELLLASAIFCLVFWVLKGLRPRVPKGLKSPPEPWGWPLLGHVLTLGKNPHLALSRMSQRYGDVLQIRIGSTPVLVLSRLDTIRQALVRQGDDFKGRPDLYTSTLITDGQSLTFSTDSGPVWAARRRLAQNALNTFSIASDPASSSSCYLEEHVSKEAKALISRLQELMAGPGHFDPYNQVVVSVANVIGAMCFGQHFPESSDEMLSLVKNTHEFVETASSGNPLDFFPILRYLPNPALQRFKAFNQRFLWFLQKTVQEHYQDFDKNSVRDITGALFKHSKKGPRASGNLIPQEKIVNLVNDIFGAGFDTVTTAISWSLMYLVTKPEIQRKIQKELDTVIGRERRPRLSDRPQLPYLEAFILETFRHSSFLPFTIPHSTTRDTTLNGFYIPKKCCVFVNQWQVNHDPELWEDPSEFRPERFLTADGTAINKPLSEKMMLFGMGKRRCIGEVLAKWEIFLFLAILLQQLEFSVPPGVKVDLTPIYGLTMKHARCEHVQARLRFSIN
# [27] = Displacement of [Phe13,125I]Tyr19]-MCH from human MCHR1 E4Q/A5T double mutant expressed in HEK293 cells by TopCount scintillation counting method; format: cell-based
# [28] = Metabolic stability in rat liver microsomes assessed as compound remaining at 3 uM measured after 10 min; format: ADME; conditions: read-out: Stability; how it was run: as §3
# Sequence of Cytochrome P450 2C9 (P11712 whole entry): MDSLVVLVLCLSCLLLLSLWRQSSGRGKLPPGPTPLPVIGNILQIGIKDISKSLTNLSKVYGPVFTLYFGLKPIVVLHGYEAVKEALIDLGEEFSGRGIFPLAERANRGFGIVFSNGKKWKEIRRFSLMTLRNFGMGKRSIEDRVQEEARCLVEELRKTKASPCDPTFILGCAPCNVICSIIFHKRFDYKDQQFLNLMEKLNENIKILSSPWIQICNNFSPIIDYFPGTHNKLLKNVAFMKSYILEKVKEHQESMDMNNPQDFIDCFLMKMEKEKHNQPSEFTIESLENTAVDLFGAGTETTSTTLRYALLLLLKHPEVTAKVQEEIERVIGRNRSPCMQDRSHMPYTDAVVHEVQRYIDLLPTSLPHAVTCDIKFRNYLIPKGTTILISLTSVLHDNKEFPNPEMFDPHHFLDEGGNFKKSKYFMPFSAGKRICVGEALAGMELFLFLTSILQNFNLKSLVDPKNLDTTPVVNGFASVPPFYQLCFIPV
# Sequence of Cytochrome P450 3A4 (P08684 whole entry): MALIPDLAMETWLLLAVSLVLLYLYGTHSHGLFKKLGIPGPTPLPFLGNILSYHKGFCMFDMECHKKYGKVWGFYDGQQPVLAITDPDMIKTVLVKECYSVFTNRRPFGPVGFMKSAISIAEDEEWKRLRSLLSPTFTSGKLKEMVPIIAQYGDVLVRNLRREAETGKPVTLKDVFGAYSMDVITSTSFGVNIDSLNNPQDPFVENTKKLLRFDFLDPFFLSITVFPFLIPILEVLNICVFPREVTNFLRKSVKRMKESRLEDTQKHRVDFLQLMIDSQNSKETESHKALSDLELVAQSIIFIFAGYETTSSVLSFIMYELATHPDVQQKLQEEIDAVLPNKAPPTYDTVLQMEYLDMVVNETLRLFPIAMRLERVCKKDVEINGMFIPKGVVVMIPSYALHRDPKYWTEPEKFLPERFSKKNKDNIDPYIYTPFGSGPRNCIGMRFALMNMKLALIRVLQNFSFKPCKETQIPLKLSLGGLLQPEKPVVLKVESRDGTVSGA
# Sequence of hERG (KCNH2) (Q12809 whole entry): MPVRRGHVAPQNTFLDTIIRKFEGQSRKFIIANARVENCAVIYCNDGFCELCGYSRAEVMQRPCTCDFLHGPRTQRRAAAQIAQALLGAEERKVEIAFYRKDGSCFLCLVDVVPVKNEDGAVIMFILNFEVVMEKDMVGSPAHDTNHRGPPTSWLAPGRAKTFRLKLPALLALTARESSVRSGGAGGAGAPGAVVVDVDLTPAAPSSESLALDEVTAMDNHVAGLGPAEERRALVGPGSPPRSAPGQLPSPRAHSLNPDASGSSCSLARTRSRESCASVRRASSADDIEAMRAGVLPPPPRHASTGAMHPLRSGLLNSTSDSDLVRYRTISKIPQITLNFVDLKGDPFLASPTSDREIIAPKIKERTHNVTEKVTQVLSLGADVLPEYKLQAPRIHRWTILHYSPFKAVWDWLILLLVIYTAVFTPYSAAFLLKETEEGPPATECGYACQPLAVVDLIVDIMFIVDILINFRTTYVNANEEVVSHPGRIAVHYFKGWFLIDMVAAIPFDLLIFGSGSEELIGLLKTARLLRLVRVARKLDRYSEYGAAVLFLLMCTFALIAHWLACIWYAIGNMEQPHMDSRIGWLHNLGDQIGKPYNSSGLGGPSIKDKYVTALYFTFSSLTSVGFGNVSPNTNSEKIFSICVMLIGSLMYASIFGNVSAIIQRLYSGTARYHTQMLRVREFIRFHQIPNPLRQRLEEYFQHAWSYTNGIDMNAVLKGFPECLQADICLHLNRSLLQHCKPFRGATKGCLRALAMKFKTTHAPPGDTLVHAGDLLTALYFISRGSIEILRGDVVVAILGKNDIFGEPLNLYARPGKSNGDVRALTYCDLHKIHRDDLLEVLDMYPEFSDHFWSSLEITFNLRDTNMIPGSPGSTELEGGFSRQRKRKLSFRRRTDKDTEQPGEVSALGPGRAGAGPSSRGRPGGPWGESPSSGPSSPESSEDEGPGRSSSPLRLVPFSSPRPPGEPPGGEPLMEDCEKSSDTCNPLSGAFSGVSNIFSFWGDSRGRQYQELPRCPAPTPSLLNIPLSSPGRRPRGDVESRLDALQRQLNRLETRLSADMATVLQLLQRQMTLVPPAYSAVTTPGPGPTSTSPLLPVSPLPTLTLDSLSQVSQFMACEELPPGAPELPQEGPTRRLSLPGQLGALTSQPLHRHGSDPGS
# Sequence of Melanin-concentrating hormone receptor 1 (Rattus norvegicus, UniProt P97639) (P97639 whole entry): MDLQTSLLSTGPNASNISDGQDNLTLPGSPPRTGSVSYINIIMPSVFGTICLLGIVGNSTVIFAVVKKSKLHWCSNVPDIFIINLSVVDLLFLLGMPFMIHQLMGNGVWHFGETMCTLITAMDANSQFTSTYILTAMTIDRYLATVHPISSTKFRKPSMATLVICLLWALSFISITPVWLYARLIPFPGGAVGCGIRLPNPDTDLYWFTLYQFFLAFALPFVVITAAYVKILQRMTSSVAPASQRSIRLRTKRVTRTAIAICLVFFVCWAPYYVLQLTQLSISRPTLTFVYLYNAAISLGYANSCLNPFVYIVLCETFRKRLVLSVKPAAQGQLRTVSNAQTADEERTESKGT
# Sequence of Cytochrome P450 2C19 (P33261 whole entry): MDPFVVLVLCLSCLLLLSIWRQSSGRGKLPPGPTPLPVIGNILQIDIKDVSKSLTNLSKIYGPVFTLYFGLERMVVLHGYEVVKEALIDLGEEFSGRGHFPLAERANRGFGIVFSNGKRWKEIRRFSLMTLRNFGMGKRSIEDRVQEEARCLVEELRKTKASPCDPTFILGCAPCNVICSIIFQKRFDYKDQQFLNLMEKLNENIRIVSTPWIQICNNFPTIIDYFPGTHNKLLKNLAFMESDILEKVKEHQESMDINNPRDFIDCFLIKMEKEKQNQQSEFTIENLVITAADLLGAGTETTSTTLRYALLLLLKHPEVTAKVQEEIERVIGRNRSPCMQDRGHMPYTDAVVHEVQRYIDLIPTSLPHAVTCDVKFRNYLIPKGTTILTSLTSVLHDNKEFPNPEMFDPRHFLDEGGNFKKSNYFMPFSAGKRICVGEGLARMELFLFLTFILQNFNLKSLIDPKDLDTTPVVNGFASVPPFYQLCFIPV
# Sequence of Melanin-concentrating hormone receptor 1 (Homo sapiens, UniProt Q99705) (Q99705 whole entry): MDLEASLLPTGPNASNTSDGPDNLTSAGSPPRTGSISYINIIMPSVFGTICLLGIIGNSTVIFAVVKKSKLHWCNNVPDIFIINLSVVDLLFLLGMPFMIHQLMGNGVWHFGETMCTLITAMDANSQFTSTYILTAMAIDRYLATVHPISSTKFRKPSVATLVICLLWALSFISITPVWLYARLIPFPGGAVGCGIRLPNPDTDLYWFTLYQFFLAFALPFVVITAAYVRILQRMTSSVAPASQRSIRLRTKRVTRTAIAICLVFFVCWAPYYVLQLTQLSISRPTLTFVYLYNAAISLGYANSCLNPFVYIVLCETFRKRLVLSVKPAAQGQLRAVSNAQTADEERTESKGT
# Sequence of Cytochrome P450 2D6 (P10635 whole entry): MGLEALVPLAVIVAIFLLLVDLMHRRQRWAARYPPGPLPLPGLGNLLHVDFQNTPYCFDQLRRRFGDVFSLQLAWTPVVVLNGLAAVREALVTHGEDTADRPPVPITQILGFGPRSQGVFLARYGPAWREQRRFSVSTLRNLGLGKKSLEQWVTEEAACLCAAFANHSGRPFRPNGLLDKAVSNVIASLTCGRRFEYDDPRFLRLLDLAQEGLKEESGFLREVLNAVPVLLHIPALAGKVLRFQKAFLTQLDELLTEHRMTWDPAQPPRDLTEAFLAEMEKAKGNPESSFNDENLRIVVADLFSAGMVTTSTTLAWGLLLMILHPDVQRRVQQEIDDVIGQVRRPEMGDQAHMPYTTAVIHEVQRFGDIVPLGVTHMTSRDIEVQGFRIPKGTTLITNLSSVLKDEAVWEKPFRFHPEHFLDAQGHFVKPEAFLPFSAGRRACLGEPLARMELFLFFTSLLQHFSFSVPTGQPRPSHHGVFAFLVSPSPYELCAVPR
smiles,measurement,setting,value
COc1cc(-n2cnc3cc(-c4ccc(Cl)cc4)sc3c2=O)ccc1OCC1(O)CC(F)(F)C1,AUC,[1],22.1 µM·h
same,Vd,[2],7.2 L/kg
same,"remaining at 10 min, 3 µM",[3],100%
same,Vd,[4],4.1 L/kg
same,Activity,[5],Non-Toxic
same,Ki,[6],4.9 nM
same,Activity,Rattus norvegicus [7],4.1%
same,Activity,Rattus norvegicus [8],4.2%
same,Activity,[9],Non-Toxic
same,Activity,[10],Non-Toxic
same,INH,Cytochrome P450 3A4,> 40 µM
same,Fu,[11],0.2%
same,inhibition,Homo sapiens,68%
same,inhibition at 10 µM,hERG (KCNH2),43%
same,INH,Cytochrome P450 2C9,> 40 µM
same,AUC,[12],11.5 µM·h
same,clearance,[13],1.7 mL/min/kg
same,INH,Cytochrome P450 2D6,> 40 µM
same,Kb,[14],117 nM
same,AUC,[15],5.2 µM·h
same,solubility,[16],< 1 µg/mL
same,Activity,Rattus norvegicus [17],14.7%
same,fraction unbound at 96 h,[18],< 0.02
same,Ki,[19],11.5 nM
same,clearance,[20],0.9 mL/min/kg
same,half-life,[21],> 24 h
same,Activity,[22],Non-Toxic
same,Activity,[23],Non-Toxic
same,INH,Cytochrome P450 2C19,> 40 µM
same,logP,[24],4.8
same,"remaining at 10 min, 3 µM",[25],90%
same,Vd,[26],5.4 L/kg
same,INH,Cytochrome P450 1A2,> 40 µM
same,Ki,[27],16.9 nM
same,"remaining at 10 min, 3 µM",[28],95%
